The target in test [1] is T1, YEATS domain-containing protein 4 (Homo sapiens, UniProt O95619). In words: Inhibition of human His-GAS41 YEATS domain and biotinylated H3K27ac peptide interaction by AlphaScreen assay. In a few lines: (§1)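 His-tagged YEATS domains were expressed in E. coli Rosetta-2 (DE3) pLysS and purified on Ni-NTA. Partners were biotinylated peptide on streptavidin donor and Ni2+-chelate acceptor beads: AF9 30 nM with H3K9ac, GAS41 100 nM with H3K27ac, YEATS2 100 nM with H3K27cr. Peptides at 30 nM, buffer 50 mM HEPES pH 7.4, 100 mM NaCl, 0.1% BSA, 0.05% CHAPS. Thirteen-point 3-fold series from 54 μM to 0.1 nM, 4–6 replicates, signal normalised to no-compound control, four-parameter fit.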
(In general: Alpha assays give light when donor and acceptor beads are brought close together.)

The target of test [2] is T2, YEATS domain-containing protein 2 (Homo sapiens, UniProt Q9ULM3).
T2 sequence (Q9ULM3 whole entry): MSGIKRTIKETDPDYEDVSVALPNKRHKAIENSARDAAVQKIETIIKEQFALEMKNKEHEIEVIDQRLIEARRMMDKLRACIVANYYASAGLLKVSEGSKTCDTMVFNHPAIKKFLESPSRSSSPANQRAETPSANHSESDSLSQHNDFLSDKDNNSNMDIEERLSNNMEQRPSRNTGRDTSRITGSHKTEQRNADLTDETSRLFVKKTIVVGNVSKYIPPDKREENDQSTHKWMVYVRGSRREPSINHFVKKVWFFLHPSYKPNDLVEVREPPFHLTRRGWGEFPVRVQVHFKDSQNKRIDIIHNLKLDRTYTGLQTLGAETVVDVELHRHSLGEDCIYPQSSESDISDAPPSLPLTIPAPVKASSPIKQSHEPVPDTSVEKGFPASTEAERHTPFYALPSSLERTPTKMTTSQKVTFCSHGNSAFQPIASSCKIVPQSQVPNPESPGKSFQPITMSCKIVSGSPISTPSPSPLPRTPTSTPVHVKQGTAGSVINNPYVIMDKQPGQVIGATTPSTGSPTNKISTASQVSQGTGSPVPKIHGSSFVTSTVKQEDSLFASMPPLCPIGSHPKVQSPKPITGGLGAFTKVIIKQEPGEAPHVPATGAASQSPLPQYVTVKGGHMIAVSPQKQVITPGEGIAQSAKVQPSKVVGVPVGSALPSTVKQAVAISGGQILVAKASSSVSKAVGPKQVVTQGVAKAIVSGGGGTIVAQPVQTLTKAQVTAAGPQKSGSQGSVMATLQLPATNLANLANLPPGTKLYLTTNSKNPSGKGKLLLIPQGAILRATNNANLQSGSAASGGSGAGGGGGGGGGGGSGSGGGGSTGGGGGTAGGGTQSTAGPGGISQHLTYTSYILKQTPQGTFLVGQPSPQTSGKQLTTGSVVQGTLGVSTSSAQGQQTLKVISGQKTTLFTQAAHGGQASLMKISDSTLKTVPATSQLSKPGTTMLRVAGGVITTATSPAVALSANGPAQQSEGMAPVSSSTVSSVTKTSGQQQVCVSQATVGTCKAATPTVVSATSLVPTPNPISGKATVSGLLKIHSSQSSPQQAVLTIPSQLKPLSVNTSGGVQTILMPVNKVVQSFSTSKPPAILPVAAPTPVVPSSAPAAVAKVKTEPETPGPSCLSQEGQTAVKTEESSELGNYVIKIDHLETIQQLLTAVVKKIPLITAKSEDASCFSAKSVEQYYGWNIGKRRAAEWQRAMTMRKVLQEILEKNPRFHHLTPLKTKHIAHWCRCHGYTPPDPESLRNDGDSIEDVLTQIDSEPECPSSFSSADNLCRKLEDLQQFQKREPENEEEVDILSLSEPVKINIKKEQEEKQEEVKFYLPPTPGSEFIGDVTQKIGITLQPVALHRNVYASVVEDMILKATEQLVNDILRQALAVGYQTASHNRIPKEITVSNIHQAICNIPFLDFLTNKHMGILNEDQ
In words: Inhibition of human His-YEATS2 YEATS domain and biotinylated […] peptide interaction by AlphaScreen assay. In a few lines:
as §1

The target of test [3] is T3, Protein AF-9 (Homo sapiens) (UniProt P42568).
T3 sequence (whole entry): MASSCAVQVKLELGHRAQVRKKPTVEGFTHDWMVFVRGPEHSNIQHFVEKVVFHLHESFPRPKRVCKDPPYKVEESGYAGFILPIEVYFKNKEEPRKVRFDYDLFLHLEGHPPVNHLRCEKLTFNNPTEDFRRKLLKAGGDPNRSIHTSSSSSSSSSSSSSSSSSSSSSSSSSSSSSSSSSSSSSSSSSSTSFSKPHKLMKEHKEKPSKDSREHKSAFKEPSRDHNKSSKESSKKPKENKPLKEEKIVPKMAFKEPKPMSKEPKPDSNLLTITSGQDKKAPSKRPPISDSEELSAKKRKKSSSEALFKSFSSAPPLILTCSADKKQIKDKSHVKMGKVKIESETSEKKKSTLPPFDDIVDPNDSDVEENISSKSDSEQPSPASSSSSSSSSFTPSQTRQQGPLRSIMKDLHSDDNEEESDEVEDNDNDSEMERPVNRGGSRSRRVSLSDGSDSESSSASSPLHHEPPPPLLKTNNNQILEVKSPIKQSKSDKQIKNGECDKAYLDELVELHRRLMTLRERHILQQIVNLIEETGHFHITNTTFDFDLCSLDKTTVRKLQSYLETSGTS
Briefly: Inhibition of human His-AF9 YEATS domain and biotinylated H3K9ac peptide interaction at 20 uM by AlphaScreen assay.

The target of test [4] is T1, YEATS domain-containing protein 4. Briefly: Inhibition of human His-GAS41 YEATS domain and biotinylated H3K27ac peptide interaction at 20 uM by AlphaScreen assay.
Test [5] has as its target T4, YEATS domain-containing protein 2 (Homo sapiens) (UniProt Q9ULM3).
T4 sequence (whole entry): T2 sequence (Q9ULM3 whole entry)
Briefly: Inhibition of human His-YEATS2 YEATS domain and biotinylated […] peptide interaction at 20 uM by AlphaScreen assay.

For another test, the target named is T5, Protein ENL (Homo sapiens, UniProt Q03111).
T5 sequence (Q03111 whole entry): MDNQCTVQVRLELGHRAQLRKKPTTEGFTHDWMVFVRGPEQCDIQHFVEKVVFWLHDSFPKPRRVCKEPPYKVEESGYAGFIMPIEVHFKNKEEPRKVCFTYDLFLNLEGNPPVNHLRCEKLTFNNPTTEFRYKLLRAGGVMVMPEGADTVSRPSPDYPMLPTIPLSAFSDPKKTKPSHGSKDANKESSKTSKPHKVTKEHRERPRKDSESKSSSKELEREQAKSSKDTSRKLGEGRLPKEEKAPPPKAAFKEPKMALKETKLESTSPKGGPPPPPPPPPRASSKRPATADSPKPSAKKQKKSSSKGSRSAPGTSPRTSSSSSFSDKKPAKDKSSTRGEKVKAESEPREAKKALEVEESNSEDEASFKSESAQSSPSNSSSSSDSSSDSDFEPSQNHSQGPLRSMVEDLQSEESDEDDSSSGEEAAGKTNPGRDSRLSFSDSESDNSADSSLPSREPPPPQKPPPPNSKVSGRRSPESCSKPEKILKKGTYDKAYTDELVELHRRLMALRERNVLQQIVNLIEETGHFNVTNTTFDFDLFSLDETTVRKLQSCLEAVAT
In words: Inhibition of human His-ENL YEATS domain and biotinylated H3K9ac peptide interaction by AlphaScreen assay.

The target in a further test is T6, Protein AF-9 (Homo sapiens, UniProt P42568).
T6 sequence (P42568 whole entry): T3 sequence (whole entry)
In words: Inhibition of human His-AF9 YEATS domain and biotinylated H3K9ac peptide interaction by AlphaScreen assay.

The target of test [6] is T7, Protein ENL (Homo sapiens) (UniProt Q03111).
T7 sequence (whole entry): T5 sequence (Q03111 whole entry)
Briefly: Inhibition of human His-ENL YEATS domain and biotinylated H3K9ac peptide interaction at 5 uM by AlphaScreen assay.

The species named for a further test is Homo sapiens. Briefly: Selectivity ratio of IC50 for human His-AF9 YEATS domain to IC50 for human His-ENL YEATS domain.

The source of these data is ChEMBL document CHEMBL4808215, “Discovery of Selective Small-Molecule Inhibitors for the ENL YEATS Domain” (J Med Chem, 2021).

One may read the IC50 as the concentration at which inhibition is half-maximal. Low values mean greater potency in that assay, high ones weaker potency in that assay.

Calls of active or inactive are those of the source. The rule behind the calls is not given here. Bounds are passed on as bounds.

T1 sequence (O95619 whole entry, the tested form may be a part): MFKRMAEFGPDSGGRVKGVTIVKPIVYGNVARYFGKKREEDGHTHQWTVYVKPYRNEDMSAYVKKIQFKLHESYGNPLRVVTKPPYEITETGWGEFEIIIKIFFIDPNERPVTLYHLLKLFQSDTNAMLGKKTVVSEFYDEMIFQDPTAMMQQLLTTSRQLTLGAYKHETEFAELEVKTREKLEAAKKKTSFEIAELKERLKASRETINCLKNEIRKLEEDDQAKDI

Regarding `O=C(NCc1ccc(CN2CCC2)cc1)c1ccc2nncn2c1`, the IC50 in [1] is more than 54000 nM; in test [2], 18500 nM. In addition, the inhibition entry in test [3], in [4] and in [5] was “Active” in each case.
Compound `O=C(NCc1ccc(CNc2ccc(F)cn2)cc1)c1ccc2nncn2c1` yielded an IC50 against Protein ENL of more than 5000 nM.
The same measure, in the same setting: the value for `O=C(NCc1ccc(CN2CCC2)cc1)c1ccc2ncnn2c1` was more than 5000 nM.
As to `O=C(NCc1cccc(CN2CCC2)c1)c1ccc2nncn2c1`, the IC50 against Protein ENL is 202 nM.
On the same count and under the same terms, then `O=C(NCc1ccc(CN2CCOCC2)cc1)c1ccc2nncn2c1`, with 891 nM; and `CC1CCN1Cc1ccc(CNC(=O)c2ccc3nncn3c2)cc1` (stereo not drawn), with 185 nM; and `O=C(NCc1ccc(CN2CCCCC2)cc1)c1ccc2nncn2c1`, with 636 nM.
The same measure, in the same setting: then `CC(NC(=O)c1ccc2nncn2c1)c1ccc(CN2CCC2)cc1` (stereo not drawn), with more than 1000 nM; and `CC(C)C1CCN1Cc1ccc(CNC(=O)c2ccc3nncn3c2)cc1` (stereo not drawn), with 266 nM.
Consider `CSc1ccc(CNC(=O)c2ccc3nncn3c2)cc1`, for which the IC50 against Protein ENL is 230 nM; against Protein AF-9 it was 1850 nM; in [1], more than 54000 nM; in test [2], more than 54000 nM. Moreover, the inhibition entry in [6], in test [3], in test [4] and in test [5] was “Active” each time. Also, the Ratio in the test filed under Homo sapiens is 4.
The compound `CC(C)(C)C1CCN1Cc1ccc(CNC(=O)c2ccc3nncn3c2)cc1` (stereo not drawn) showed an IC50 against Protein ENL of 264 nM.
As to `O=C(NCc1ccc(CNc2ncc(F)cn2)cc1)c1ccc2nncn2c1`, the values for the concentration for half-maximal inhibition (IC50) (on Protein AF-9; in test [1]; in test [2]) were 729 nM, more than 54000 nM and more than 54000 nM, respectively. Besides, the inhibition result in test [3], in test [4] and in [5] was “Active” in each case.
`O=C(NCc1ccc(CN2CCC2)cc1)c1ccn2cnnc2c1`: the IC50 on Protein ENL was more than 5000 nM.
On Protein ENL, `O=C(NCc1ccc(CNc2nc(F)ccc2F)cc1)c1ccc2nncn2c1` returned an IC50 of more than 2000 nM.
Consider `CC(C)c1cnc(NCc2ccc(CNC(=O)c3ccc4nncn4c3)cc2)nc1`, for which, at Protein ENL, the 50% inhibitory concentration (IC50) is more than 1000 nM.
Still for that read-out and setting: then `Cc1cc2ncc(C(=O)NCc3ccc(CN4CCC4)cc3)cn2n1`, with more than 5000 nM.
